According to ChEMBL document CHEMBL1667864, “Synthesis and biological assay of 4-aryl-6-chloro-quinoline derivatives as novel non-nucleoside anti-HBV agents” (Bioorg Med Chem, 2011):

Experiments:
[1] = Cytotoxicity against human HepG2(2.2.15) cells; type: cell-based
Hepatitis B virus [2] = assay: Antiviral activity against HBV infected in human HepG 2.215 cells assessed as inhibition of HBeAg secretion by ELISA; type: functional, organism-based; conditions: HepG2.2.15
Hepatitis B virus [3] = assay: Antiviral activity against HBV infected in human HepG 2.215 cells assessed as inhibition of HBsAg secretion by ELISA; type: functional, organism-based; conditions: HepG2.2.15
Hepatitis B virus [4] = assay: Antiviral activity against HBV infected in human HepG 2.215 cells assessed as inhibition of DNA replication by RT-PCR analysis; type: functional, organism-based; conditions: HepG2.2.15
How it was run: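 HepG 2.2.15 cells were seeded at 5 × 10⁵ per well, with medium changed every 2 days. After 6 days, compounds were added and fresh medium was fed every other day for another 6 days. Total DNA was isolated from collected cells, and HBV DNA was quantified by real-time PCR. IC₅₀ is the concentration giving 50% inhibition of HBV DNA replication.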

[5] = Selectivity index, CC50 for human HepG 2.215 cells to IC50 for HBV infected in human HepG 2.215 cells assessed as inhibition of HBeAg secretion; type: functional
How it was run: (§1)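 SI calculated as CC₅₀ (concentration killing 50% of HepG 2.2.15 cells) divided by IC₅₀ (50% inhibition of HBV DNA replication, HBeAg or HBsAg secretion).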

[6] = Selectivity index, CC50 for human HepG 2.215 cells to IC50 for HBV infected in human HepG 2.215 cells assessed as inhibition of HBsAg secretion; type: functional; how it was run: as §1
[7] = Selectivity index, CC50 for human HepG 2.215 cells to IC50 for HBV infected in human HepG 2.215 cells assessed as inhibition of DNA replication; type: functional; how it was run: as §1

SMILES | CC50 [1] | IC50 (Hepatitis B virus [2]) | IC50 (Hepatitis B virus [3]) | IC50 (Hepatitis B virus [4]) | Selectivity Index [5] | Selectivity Index [6] | Selectivity Index [7]
CC(C)(C)[Si](OCCc1c(OCc2c(Cl)cccc2Cl)nc2ccc(Cl)cc2c1-c1ccccc1Cl)(c1ccccc1)c1ccccc1 | > 1030 µM | > 1030 µM | > 1030 µM | > 1030 µM |  |  | 
CC(C)(C)[Si](OCCc1c(OS(=O)(=O)C(F)(F)F)nc2ccc(Cl)cc2c1-c1ccccc1Cl)(c1ccccc1)c1ccccc1 | > 1560 µM | 767 µM | 454 µM | > 1560 µM | 2 | >3.4 | 
OCCc1c(OCc2c(F)cccc2F)nc2ccc(Cl)cc2c1-c1ccccc1Cl | 109 µM | 1630 µM | 43.5 µM | 4.8 µM | <1 | 2.5 | 22.7
ClCCc1c(Cl)nc2ccc(Cl)cc2c1-c1ccccc1Cl | > 1400 µM | > 1400 µM | > 1400 µM | 19 µM |  |  | >73.8
COc1nc2ccc(Cl)cc2c(-c2ccccc2Cl)c1CCO | 141 µM | > 2710 µM | 66.3 µM | 6.9 µM | <1 | 2.1 | 20.5
CC(C)(C)[Si](OCCc1c(OCc2c(F)cccc2F)nc2ccc(Cl)cc2c1-c1ccccc1Cl)(c1ccccc1)c1ccccc1 | > 1870 µM | > 1870 µM | > 1870 µM | > 1870 µM |  |  | 
CC(C)(C)[Si](OCCc1c(Nn2nnc3ccccc32)nc2ccc(Cl)cc2c1-c1ccccc1Cl)(c1ccccc1)c1ccccc1 | > 1250 µM | > 1250 µM | > 1250 µM | 4.4 µM |  |  | >284.5
OCCc1c(OCc2c(Cl)cccc2Cl)nc2ccc(Cl)cc2c1-c1ccccc1Cl | 38.5 µM | 12.2 µM | 18.2 µM | 17.7 µM | 3.2 | 2.1 | 2.2
[N-]=[N+]=NCCc1c(Cl)nc2ccc(Cl)cc2c1-c1ccccc1Cl | > 2510 µM | > 2510 µM | > 2510 µM | 16.6 µM |  |  | >151.4
CC(C)(C)[Si](OCCc1c(N2CCOCC2)nc2ccc(Cl)cc2c1-c1ccccc1Cl)(c1ccccc1)c1ccccc1 | > 1200 µM | > 1200 µM | > 1200 µM | > 1200 µM |  |  | 
CC(C)(C)[Si](OCCc1c(N2CCNCC2)nc2ccc(Cl)cc2c1-c1ccccc1Cl)(c1ccccc1)c1ccccc1 | < 18.8 µM | > 1170 µM | 18.8 µM | 42.8 µM | <1 | <1 | <4.43
[N-]=[N+]=NCCc1c(N=[N+]=[N-])nc2ccc(Cl)cc2c1-c1ccccc1Cl | > 2480 µM | > 2480 µM | > 2480 µM | 4.5 µM |  |  | >551.2
CC(=O)OCCc1c(Cl)nc2ccc(Cl)cc2c1-c1ccccc1Cl | 116 µM | 70.9 µM | 147 µM | 6.1 µM | <1 | <1 | 19.1
CC(C)(C)[Si](OCCc1c(N2CCCCC2)nc2ccc(Cl)cc2c1-c1ccccc1Cl)(c1ccccc1)c1ccccc1 | > 969 µM | > 969 µM | > 969 µM | 6.7 µM |  |  | >143.7
OCCc1c(N2CCCCC2)nc2ccc(Cl)cc2c1-c1ccccc1Cl | 155 µM | 50 µM | 37.5 µM | 151 µM | 3.1 | 4.1 | 1
CS(=O)(=O)OCCc1c(Cl)nc2ccc(Cl)cc2c1-c1ccccc1Cl | 882 µM | 647 µM | 1020 µM | > 882 µM | >1.4 | <1 | 
OCCc1c(N2CCOCC2)nc2ccc(Cl)cc2c1-c1ccccc1Cl | > 1590 µM | > 1590 µM | 323 µM | > 1590 µM |  | >4.9 | 
OCCc1c(Nn2nnc3ccccc32)nc2ccc(Cl)cc2c1-c1ccccc1Cl | 82.4 µM | 111 µM | 37.7 µM | 8.3 µM | <1 | 2.2 | 10
OCCc1c(N2CCNCC2)nc2ccc(Cl)cc2c1-c1ccccc1Cl | < 5 µM | > 5 µM | > 5 µM | > 5 µM | <1 | <1 | 
O=c1[nH]c2ccc(Cl)cc2c(-c2ccccc2Cl)c1CCO | 388 µM | 340 µM | 70.2 µM | 72.1 µM | 1.1 | 5.5 | 5.4
OCCc1c(Cl)nc2ccc(Cl)cc2c1-c1ccccc1Cl | 42.5 µM | 11.3 µM | 45.3 µM | 9.8 µM | 3.8 | <1 | 4.3
CS(=O)(=O)OCCc1c(OS(C)(=O)=O)nc2ccc(Cl)cc2c1-c1ccccc1Cl | 804 µM | 367 µM | 16.5 µM | 6.8 µM | 2.2 | 48.6 | 118.2
C[C@H](Cn1cnc2c(N)ncnc21)OCP(=O)(O)O [TENOFOVIR ANHYDROUS] | > 1740 µM |  | 1450 µM | 0.54 µM | >1.5 | >1.2 | >3222
